# Hep lipid drop: inhibitors of hepatocyte lipid droplet formation, primary screen, imaging, high-throughput imaging, BODIPY stain; AML12 mouse hepatocytes, oleate lipid droplets; inhibition, % at 6.5 µM; 0.4% of 240,000 active;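 active = lipid droplet intensity inhibited by at least 50%, with more than 500 cells counted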
#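 Test system: AML12 hepatocytes (mouse); reagent: oleate loading, 100 µM; dosing: one dose, 6.5 µM compound; incubation: overnight exposure; signal: fluorescence imaging, 20x objective, two fields per well; read-out basis: % inhibition of corrected integrated BODIPY droplet signal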
# GC-B act: human GC-B receptor activators, primary screen, HEK293 GC-B cells, cGMP TR-FRET, EC30 CNP | Atrial natriuretic peptide receptor 2 (Homo sapiens), P20594 | 0% at EC30 CNP, 100% saturating CNP | activation, % at 10 µM | 0.11% of 370,000 active;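 active = activation at 10 µM reaching about 35% in either raw or pattern-adjusted values, limit read from the data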
# GASC-1 inh: inhibitors of GASC-1 histone demethylase, primary screen, biochemical, fluorescence, DELFIA europium; AID 2099, 2009; inhibition, % at 2.35 µM; 0.069% of 330,000 active; Lysine-specific demethylase 4C (Homo sapiens), Q9H3R0; GST-JMJD2C(1-420) H3K9me3 demethylation;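 active = more than half of a compound's replicate wells show inhibition beyond 50%, single wells judged on their own value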;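 note: signal counts dimethyl H3K9 product captured on neutravidin plate; 0% = median of DMSO wells and 100% = 0.3 times that DMSO median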
# GRIN3A LBD mod: binders of NR3A ligand-binding domain, primary screen, biophysical, differential scanning fluorimetry, uHTS. 2.5% of 340,000 active. AID 1259313, 2017. NR3A LBD differential scanning fluorimetry, Tm shift; 0% = protein alone, 100% = glycine-bound protein. Tm shift relative to glycine control, % at 25 µM. Glutamate receptor ionotropic, NMDA 3A (GRIN3A) ligand-binding domain;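 active = melting temperature shift of at least 10% of the positive control shift, at one fixed dose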
# NPR1 activator: GC-A stimulated cGMP production enhancers – HEK293 GC-A cells, cGMP TR-FRET, EC30 ANP, primary screen; Atrial natriuretic peptide receptor 1 (Homo sapiens), P16066; 0% at EC30 ANP, 100% saturating ANP; activation, % at 10 µM; 0.14% of 370,000 active; AID 1671463, 2021; in the data active = activation above about 40%
# aDG glyco up: activators of alpha-DG glycosylation, primary screen, uHTS, Pro5-aDG cells, AlphaScreen; activation, % at 10 µM; alpha-DG glycosylation AlphaScreen (IIH6); 0% Pro5, 100% B10-LARGE cell signal; AID 624168, 2012; 0.22% of 360,000 active;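 active = activation of at least 8% versus controls, or a plate z-score of at least 8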;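 note: Pro5 are CHO cells carrying HIG-tagged alpha-DG that lacks glycosylation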
# * marks the source's active call; other numbers are inactive results; nt = no result given. Most compounds without a hit are left out; they make up all but 3% or so of the library.
SMILES,Hep lipid drop,GC-B act,GASC-1 inh,GRIN3A LBD mod,NPR1 activator,aDG glyco up
CC1(C(=O)NS(=O)(=O)C2CC2)CCCN(C(=O)c2cccc(OC(F)(F)F)c2)C1 (stereo not drawn),nt,3.2,nt,nt,0.9,0.2
O=C(Nc1cccc2ncccc12)c1ccc(F)cc1,2.3,4.6,-2.1,11.6*,4.1,0.0
CCOC(=O)C(NC(=O)CCC(=O)Nc1ccc(S(N)(=O)=O)cc1)C(O)c1ccccc1 (stereo not drawn),nt,nt,-19.3,12.7*,nt,nt
COc1cc(NC(=S)NC(=O)c2ccccc2F)ccc1NC(=O)c1cccs1,-30.8,-1.4,-9.7,-5.3,-0.5,0.2
Cc1ccc(C)c(NC(=O)Cn2nnc(-c3ccncc3)n2)c1,nt,0.2,nt,nt,0.3,nt
O=C(NCCCCc1ccccc1)Nc1cccc(F)c1,-4.4,1.9,12.0,5.2,1.8,0.3
O=C(CN1C(=O)CCC1=O)Nc1nc2c(F)cc(F)cc2s1,nt,1.6,-15.8,-2.5,35.7,-0.4
Cc1ccc(NC2=NC(c3ccccc3)n3c(nc(C)cc3=O)N2)c(C)c1 (stereo not drawn),nt,38.5*,-1.0,-2.5,28.8,-0.2
COc1ccc2c(c1)CC(C1(O)C(=O)N(C)c3ccccc31)C2=O (stereo not drawn),nt,-8.2,50.6*,-0.1,-2.3,0.5
Cn1c(N/N=C2\CCCc3ccccc32)nc2c1c(=O)n(Cc1ccccc1)c(=O)n2C,27.3,21.1,-1.9,-2.0,12.4,-0.4
C=CCNC(=O)CN(C(=O)c1csc2ccc(Cl)cc12)c1cccc(Br)c1,nt,-16.3,nt,nt,-12.6,nt
COC(=O)N1C[C@H](Oc2cccc3ccccc23)[C@H]2C[C@@H]1c1ccccc1O2,nt,0.1,nt,nt,-1.2,nt
O=C(Nc1ccsn1)c1ccc(Cl)cc1Cl,21.9,2.7,-12.8,10.3*,3.4,0.0
CC(=O)c1ccc(NC(=O)Nc2ccc3c(c2)N(C)C(=O)CS3)cc1,16.5,1.6,-2.4,19.2*,0.7,0.4
CCNC(=S)N/N=C/c1cn(Cc2ccc(F)cc2)c2ccccc12,-0.9,41.8*,-15.4,-1.5,35.0,2.1
Cc1ccc(NC(=O)c2ccc(N/N=C/c3cccc(O)c3)c([N+](=O)[O-])c2)cc1,nt,-6.9,1.4,255.7*,-6.9,-0.5
CC1CCC(CC(=O)O)(C(=O)O)CC1 (stereo not drawn),nt,0.4,nt,-3.0,-0.9,0.5
C#CC1(O)CCC2C3CCc4cc(O)cc(C)c4C3CCC21C (stereo not drawn),nt,4.0,nt,-4.8,-4.1,-0.4
N/C(=N\S(=O)(=O)c1cc(C(F)(F)F)cc(C(F)(F)F)c1)c1ccncc1,3.0,0.2,-2.6,14.5*,1.5,0.0
NC(=O)COC(=O)CC(NC(N)=O)c1ccc(Cl)cc1 (stereo not drawn),-12.5,0.8,1.0,13.1*,2.9,0.0
Cc1nc2sc(C(c3cccc(F)c3)N3CCC(O)CC3)c(O)n2n1 (stereo not drawn),nt,-2.3,-12.3,10.2*,2.1,0.1
O=C(Nc1ccc(NC(=O)c2cccc([N+](=O)[O-])c2)cc1)c1cccc([N+](=O)[O-])c1,-6.2,-0.2,5.8,2.1,-3.4,0.0
CCCc1cc(-c2n[nH]c(C)c2-c2ccc(C(=O)OCC)o2)c(O)cc1O,-14.5,-4.3,-9.3,34.7*,-1.3,0.3
N#Cc1c(-c2ccc(Cl)cc2)n(O)c2ccccc12,nt,nt,nt,23.2*,nt,0.1
CSc1cccc(NS(=O)(=O)c2ccc(F)cc2)c1,-0.3,-0.4,5.6,-2.6,1.1,0.0
S=C(Nc1ccc(Oc2ccccc2)cc1)Nc1cccnc1,-3.0,2.6,-0.4,-0.3,8.5,-0.1
